13 compounds from ChEMBL document CHEMBL1149064, “Tyrosinase inhibitors from Anacardium occidentale fruits” (J Nat Prod, 1994) can be followed below.

Structures are written as SMILES. Activity calls are given as the source filed them. No cut-off for these calls is given here.

For the first assay, the target named is T1, Tyrosinase (Agaricus bisporus) (UniProt O42713).
T1 sequence (whole entry): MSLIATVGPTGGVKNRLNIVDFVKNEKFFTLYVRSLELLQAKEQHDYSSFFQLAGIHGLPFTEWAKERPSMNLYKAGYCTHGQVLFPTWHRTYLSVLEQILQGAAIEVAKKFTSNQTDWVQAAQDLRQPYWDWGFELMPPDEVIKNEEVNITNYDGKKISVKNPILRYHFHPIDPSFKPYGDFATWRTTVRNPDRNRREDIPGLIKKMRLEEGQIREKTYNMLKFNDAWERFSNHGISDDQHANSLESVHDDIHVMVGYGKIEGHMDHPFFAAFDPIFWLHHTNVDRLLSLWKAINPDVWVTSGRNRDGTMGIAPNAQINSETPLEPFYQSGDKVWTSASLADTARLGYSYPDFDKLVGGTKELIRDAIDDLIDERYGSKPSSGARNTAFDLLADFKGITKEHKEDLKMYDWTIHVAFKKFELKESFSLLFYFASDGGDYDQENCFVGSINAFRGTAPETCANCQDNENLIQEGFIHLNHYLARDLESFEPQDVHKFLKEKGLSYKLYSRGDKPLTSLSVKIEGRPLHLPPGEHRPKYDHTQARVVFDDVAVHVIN
The assay is described as follows: Inhibition of mushroom tyrosinase assessed as oxidation of L-DOPA at 0.8 mM.
In the case of `C=CC/C=C\C/C=C\CCCCCCCc1cccc(O)c1C(=O)O` (stereo in doubt; 8), the inhibition (usually the drop in the measured response relative to a control, in per cent) was found to be 15%.

For `CCCCCCCCCCCCCCCc1cccc(O)c1`, the result was inactive.

In the case of `CCC/C=C\C/C=C\CCCCCCCc1cccc(O)c1C(=O)O`, the inhibition stood at 15%.

Take `O=C(O)c1ccccc1O`: the inhibition turned out to be 23%.

On to `C=CC/C=C\C/C=C\CCCCCCCc1cc(O)c(C)c(O)c1`, for which the inhibition came out at 16%.

In the case of `CCCCCCCCCCCCCCCc1cc(O)cc(O)c1`, the inhibition was 21%.

Turning to `C=CC/C=C\C/C=C\CCCCCCCc1cccc(O)c1C(=O)O` (stereo in doubt; 5), the inhibition was found to be 45%.

With `C=CC/C=C\C/C=C\CCCCCCCc1cc(O)cc(O)c1`, the inhibition is 88%.

Take `CCCCCC/C=C\CCCCCCCc1cc(O)c(C)c(O)c1`: the inhibition was found to be 24%.

Consider `Oc1cccc(O)c1`, for which the inhibition is 34%.

Turning to `CCC/C=C\C/C=C\CCCCCCCc1cc(O)c(C)c(O)c1`, the inhibition is 20%.

Take `CCCCCC/C=C\CCCCCCCc1cccc(O)c1C(=O)O`: the inhibition was found to be 15%.

The target of a further assay is T1, Tyrosinase (Agaricus bisporus). The assay is described as follows: Inhibition of mushroom tyrosinase assessed as oxidation of L-DOPA.
`C=CC/C=C\C/C=C\CCCCCCCc1cccc(O)c1C(=O)O` (stereo in doubt; 8): the Activity result is “Dose-dependent effect” and the ID50 turned out to be 4.2 mM.

As to `CCC/C=C\C/C=C\CCCCCCCc1cccc(O)c1C(=O)O`, the Activity result is “Dose-dependent effect” and the ID50 was 6 mM.

For the compound `OC[C@H]1O[C@@H](Oc2ccc(O)cc2)[C@H](O)[C@@H](O)[C@@H]1O`, the ID50 was 6.2 mM.

Turning to `O=C(O)c1ccccc1O`, the ID50 turned out to be 3.9 mM.

Consider `CCCCCCCCCCCCCCCc1cc(O)cc(O)c1`, for which the Activity entry is “Dose-dependent effect”.

For the compound `C=CC/C=C\C/C=C\CCCCCCCc1cccc(O)c1C(=O)O` (stereo in doubt; 5), the Activity entry was “Dose-dependent effect” and the ID50 stood at 1.1 mM.

For `C=CC/C=C\C/C=C\CCCCCCCc1cc(O)cc(O)c1`, the Activity result was “Dose-dependent effect” and the ID50 is 0.04 mM.

For `Oc1cccc(O)c1`, the ID50 was found to be 1.2 mM.

As to `CCCCCC/C=C\CCCCCCCc1cccc(O)c1C(=O)O`, the Activity result was “Dose-dependent effect” and the ID50 came out at 7.5 mM.

For the next assay the target is unchanged. The assay is described as follows: Inhibition of mushroom tyrosinase assessed as oxidation of L-DOPA by Lineweaver-Burke plot analysis. An outline of the steps:
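Mushroom tyrosinase (138 units) added to L-DOPA (1 ml of 2.5 mM stock) plus sample (DMSO solution diluted 30-fold) in 0.1 M phosphate buffer pH 6.8, after 10 min at 25°. Initial linear rate of dopachrome formation read at 475 nm; double-reciprocal plot of 1/V (1/ΔA475 per min).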
As for `C=CC/C=C\C/C=C\CCCCCCCc1cccc(O)c1C(=O)O` (stereo in doubt; 5), the outcome was Active.

Regarding `C=CC/C=C\C/C=C\CCCCCCCc1cc(O)cc(O)c1`, the outcome was Active.

Another assay shares this target. The assay is described as follows: Inhibition of mushroom tyrosinase assessed as oxidation of L-DOPA preincubated for 5 mins before L-DOPA addition. An outline of the steps: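 Enzyme (138 units) and sample pre-incubated in 0.1 M phosphate buffer pH 6.8 for 5 min at 25°. Then 0.4 ml of 6.3 mM L-DOPA stock added and the reaction followed at 475 nm for 4 min. Controls: no inhibitor with or without pre-incubation, and inhibitor without pre-incubation.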
For the compound `C=CC/C=C\C/C=C\CCCCCCCc1cccc(O)c1C(=O)O` (stereo in doubt; 5), the result was Active.

As to `C=CC/C=C\C/C=C\CCCCCCCc1cc(O)cc(O)c1`, the result was Active.
